Compound activity deposited in PubChem BioAssay by Johns Hopkins Ion Channel Center.
Compounds with a hit are over-represented: about 3.5% of the library has one in this group of screens.
MrgX1 antag – human MrgX1 receptor antagonism, primary screen; B-score at 10 µM; MRGX1-HEK293 calcium flux, Fluo-4, BAM8-22 antagonism; stronger effect = lower value; Q96LB2; actives 1.3% (n = 310,000);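 active means calcium-response B-score plate-corrected more than 3 library SD below zero, starting fluorescence within 5 deviations, no agonist response on first addition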;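 further: peak minus trough fluorescence over baseline after final BAM8-22 challenge near maximal dose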
Target sequence (Q96LB2 whole entry, looked up): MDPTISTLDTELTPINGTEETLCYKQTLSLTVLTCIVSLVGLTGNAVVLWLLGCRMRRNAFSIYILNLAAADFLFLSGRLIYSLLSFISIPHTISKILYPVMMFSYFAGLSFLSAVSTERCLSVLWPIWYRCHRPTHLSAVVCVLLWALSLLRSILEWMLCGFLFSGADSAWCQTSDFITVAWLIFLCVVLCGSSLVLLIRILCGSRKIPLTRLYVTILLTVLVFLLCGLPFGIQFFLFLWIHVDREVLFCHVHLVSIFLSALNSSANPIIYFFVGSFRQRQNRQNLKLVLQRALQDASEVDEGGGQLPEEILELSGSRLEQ
MrgX1 allo act – allosterically activates human MrgX1 receptor signaling; Q96LB2; MrgX1-HEK293, Fluo-4 calcium flux, FDSS; stronger effect = higher value; B-score at 10 µM; actives 0.63% (n = 310,000); AID 588675;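 active means plate-corrected calcium response at least 3 library SD above typical, normal starting fluorescence, not activating the receptor alone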;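 further: compound read alongside a low EC10 to EC30 dose of BAM8-22 agonist; peak minus trough fluorescence over baseline measured at the second addition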
RGS4 block – human RGS4 inhibition; B-score at 10 µM; HEK293 M3R/RGS4 inducible, Fluo-4 calcium flux; stronger effect = higher value; triggered by carbachol at its EC20; actives 0.45% (n = 310,000); AID 463165;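 active means B-score, a plate-corrected calcium signal, over three deviations above library mean, with baseline fluorescence within five deviations of library mean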;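 further: RGS4 expression induced by doxycycline in cells with stable M3 receptor; B-score is computed from the integrated fluorescence ratio over baseline after carbachol; higher B-score means a larger calcium signal and so more RGS4 inhibition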
Target sequence (P49798 whole entry, looked up): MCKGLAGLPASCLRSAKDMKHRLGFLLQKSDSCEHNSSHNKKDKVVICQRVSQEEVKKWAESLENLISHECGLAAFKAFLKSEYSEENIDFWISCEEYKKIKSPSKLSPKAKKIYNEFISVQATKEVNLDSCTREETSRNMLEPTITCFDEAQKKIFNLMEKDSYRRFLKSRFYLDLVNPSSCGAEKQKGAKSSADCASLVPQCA
RGS4 act – potentiators or activators of RGS4 | HEK293 M3R/inducible RGS4, carbachol calcium flux Fluo4; stronger effect = lower value | B-score at 10 µM | actives 0.92% (n = 310,000);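 active means B-score of the integrated calcium signal more than 4 SD below the library mean, with starting fluorescence not abnormally high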;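 further: negative B-score means reduced calcium response which marks RGS4 activation or potentiation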
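System – HEK293 FlpIn-TREx cells, stable M3R, doxycycline-inducible RGS4 · Reagent – ECmax carbachol challenge · Times – compound preincubation 20 min at room temperature before agonist · Technique – Fluo4 fluorescence kinetic imaging of calcium · Measure – B score of integrated Fluo4 ratio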
MrgX1 ag – activates human MrgX1 receptor signaling; Q96LB2; MrgX1-HEK293 cells, Fluo-4 calcium fluorescence, agonist mode; stronger effect = higher value; B-score at 10 µM; actives 0.44% (n = 310,000);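 active means calcium response B-score plate-corrected fluorescence ratio at least 3 library SD, with starting fluorescence B-score inside 5 SD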
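Assay system: MrgX1-expressing HEK293 cells / Amount: fifteen thousand cells per well / Doses: test compound in the initial addition of three / Timing: cells plated overnight, dye loaded 0.5 h 37 °C, 0.5 h room temperature / Technique: kinetic calcium dye fluorescence, Fluo-4 NW / Control set: positive and negative controls per plate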
RGS4 block valid – validation of RGS4 inhibitors | calcium response, % at 10 µM | actives 65% (n = 1,700) | shares compounds with RGS4 block | HEK293 M3R/RGS4, carbachol calcium Fluo-4 fluorescence; carbachol added at its EC20; 0 = buffer wells, 100 = carbachol control;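 active means duplicate-averaged calcium response above the buffer-only control mean plus 5 SD of those controls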;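 further: integrated fluorescence ratio F max minus min over baseline F0; higher response in RGS4-induced cells means RGS4 inhibition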
M3R Ca ctr – counter-screen for RGS4 inhibitors: effect in non-induced cells; shares compounds with RGS4 block; HEK293 M3R non-induced, carbachol calcium Fluo-4; submaximal (EC20) carbachol stimulus; buffer wells 0%, carbachol control wells 100%; activity (percent), % at 10 µM; actives 20% (n = 1,900); call rule not given here;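 further: RGS4 induction absent so cells express M3R without RGS4; higher means more calcium signal and flags a non-specific hit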
RGS4 inh ctr2 – signal in non-induced cells without carbachol, RGS4 inhibitor counter-screen. shares compounds with RGS4 block. HEK293 M3R/RGS4 non-induced, Fluo-4 calcium, no carbachol; normalised: buffer wells 0%, carbachol wells 100%. calcium response (agonist-mode artifact), % at 10 µM. actives 22% (n = 1,900). AID 493001;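 active means duplicate-averaged calcium rise in uninduced cells above buffer wells' mean plus 5 SD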
Starred values were filed as active, the others as inactive.

Screening Cc1c(Cl)cccc1NC(=S)N1CCCCCC1 returned MrgX1 antag inactive, MrgX1 allo act inactive, RGS4 block inactive, RGS4 act inactive and MrgX1 ag inactive.
C=CCNc1nnc(SC2CC(=O)N(c3ccc(OC)cc3)C2=O)s1 (centres undefined) was read as MrgX1 antag inactive, MrgX1 allo act inactive, RGS4 block 5.7*, RGS4 act inactive, MrgX1 ag inactive, RGS4 block valid 9.0%*, M3R Ca ctr inactive and RGS4 inh ctr2 inactive.
`COc1cc(NC(=S)NN2CCN(C)CC2)cc(OC)c1OC` gave MrgX1 antag inactive, MrgX1 allo act inactive, RGS4 block inactive, RGS4 act inactive and MrgX1 ag inactive.
`CCOc1cccc(-c2c(C(=O)N/N=C/c3ccc(Br)cc3)nnn2-c2nonc2N)c1` gave MrgX1 antag inactive, MrgX1 allo act inactive, RGS4 block 19*, RGS4 act inactive, MrgX1 ag inactive, RGS4 block valid 38%*, M3R Ca ctr 57%* and RGS4 inh ctr2 inactive.
COc1cc(OC)cc(-c2cc(N)n(S(=O)(=O)c3cccc4nsnc34)n2)c1 was read as MrgX1 antag inactive, MrgX1 allo act inactive, RGS4 block 4.8*, RGS4 act inactive, MrgX1 ag inactive, RGS4 block valid 8.0%*, M3R Ca ctr inactive and RGS4 inh ctr2 inactive.
Screening CNc1nc(N)c([N+](=O)[O-])c(NC2CCCCC2)n1 returned MrgX1 antag inactive, MrgX1 allo act inactive, RGS4 block 6*, RGS4 act inactive, MrgX1 ag inactive, RGS4 block valid 32%*, M3R Ca ctr 39%* and RGS4 inh ctr2 inactive.
COc1cccc(C(C[N+](=O)[O-])c2c(C)[nH]n(-c3ccccc3)c2=O)c1 (centres undefined) was read as MrgX1 antag inactive, MrgX1 allo act inactive, RGS4 block 15*, RGS4 act inactive, MrgX1 ag 50*, RGS4 block valid 6.0%*, M3R Ca ctr inactive and RGS4 inh ctr2 10%*.
`CC(=O)NNC(=O)c1[nH]c2ccc(Cl)cc2c1-c1ccccc1` gave MrgX1 antag inactive, MrgX1 allo act inactive, RGS4 block inactive, RGS4 act inactive and MrgX1 ag inactive.
CN1CCN(C(=O)NC2CCCCC2)CC1 was read as MrgX1 antag inactive, MrgX1 allo act inactive, RGS4 block inactive, RGS4 act inactive and MrgX1 ag inactive.
For CCSc1nc(N)c(C#N)c(-c2ccco2)c1C#N the results were MrgX1 antag inactive, MrgX1 allo act inactive, RGS4 block 6.5*, RGS4 act inactive, MrgX1 ag inactive, RGS4 block valid 7.0%*, M3R Ca ctr inactive and RGS4 inh ctr2 inactive.
CCOC(=O)c1ccc(S(=O)(=O)N2CCN(C(=O)c3nn(C)c(=O)c4ccccc34)CC2)cc1 was read as MrgX1 antag inactive, MrgX1 allo act inactive, RGS4 block inactive, RGS4 act inactive and MrgX1 ag inactive.
`C/C(=N/NC(=O)CNc1ccc(C)cc1)c1ccc(Cl)cc1` gave MrgX1 antag inactive, MrgX1 allo act inactive, RGS4 block 5.5*, RGS4 act inactive, MrgX1 ag inactive, RGS4 block valid 7.0%*, M3R Ca ctr inactive and RGS4 inh ctr2 inactive.
For COC(=O)c1ccc(N2NC(=O)/C(=C/c3cc(OC)c(O)c(OC)c3)C2=O)cc1 the results were MrgX1 antag inactive, MrgX1 allo act inactive, RGS4 block inactive, RGS4 act inactive, MrgX1 ag inactive, RGS4 block valid inactive, M3R Ca ctr inactive and RGS4 inh ctr2 30%*.
CCc1nc2ccccc2c(C(=O)O)c1C was read as MrgX1 antag inactive, MrgX1 allo act inactive, RGS4 block inactive, RGS4 act inactive and MrgX1 ag inactive.
COc1ccccc1CC(=O)Nc1nc(-c2ccc(F)c(F)c2)cs1 was read as MrgX1 antag inactive, MrgX1 allo act inactive, RGS4 block inactive, RGS4 act inactive and MrgX1 ag inactive.
For Cc1nn(C)c(C)c1CN(Cc1nc(-c2cc(F)ccc2F)oc1C)C1CC1 the results were MrgX1 antag inactive, MrgX1 allo act inactive, RGS4 block inactive, RGS4 act inactive and MrgX1 ag inactive.
For COc1cc(C(=O)/C=C/c2cccnc2)ccc1O the results were MrgX1 antag inactive, MrgX1 allo act inactive, RGS4 block 11*, RGS4 act inactive, MrgX1 ag inactive, RGS4 block valid 36%*, M3R Ca ctr 46%* and RGS4 inh ctr2 inactive.
`Cc1cccc(C(=O)NNC(=O)c2csc(N3CCOCC3)n2)c1C` gave MrgX1 antag inactive, MrgX1 allo act inactive, RGS4 block inactive, RGS4 act inactive and MrgX1 ag inactive.
`COc1ccc(-c2cc(C(F)(F)F)n3nc(C(=O)NCc4ccco4)cc3n2)cc1OC` gave MrgX1 antag inactive, MrgX1 allo act inactive, RGS4 block 8.2*, RGS4 act inactive, MrgX1 ag inactive, RGS4 block valid 10%*, M3R Ca ctr inactive and RGS4 inh ctr2 10%*.
`Cc1nc(N)nc(N)c1CCCc1ccc(Cl)c(Cl)c1` gave MrgX1 antag inactive, MrgX1 allo act inactive, RGS4 block inactive, RGS4 act inactive and MrgX1 ag inactive.
O=C(CCc1nnc(C2(c3ccc(Cl)cc3)CCC2)o1)N1CCCC(O)C1 (centres undefined) was read as MrgX1 antag inactive, MrgX1 allo act inactive, RGS4 block inactive, RGS4 act inactive and MrgX1 ag inactive.
Screening O=C(NCc1ccccc1)c1ccc2c(=O)n3c(nc2c1)CCCCC3 returned MrgX1 antag inactive, MrgX1 allo act inactive, RGS4 block inactive, RGS4 act inactive and MrgX1 ag inactive.
